Bioassay records from PubChem BioAssay.
GSK3 alpha inh = inhibitors of human GSK-3 alpha kinase. P49840. ADP-Glo luminescence, 60 min. inhibition, % at 10 µM. 320,000 compounds, 0.1% hits. AID 2650;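 active means more than half of replicates show inhibition above 20%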;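 further: GST-tagged GSK-3 alpha with peptide substrate and 25 µM ATP; 0% = DMSO neutral wells and 100% = GW8510 positive control wells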
STK33 inh = blocks human STK33 kinase activity. inhibition, % at 10 µM. purified STK33, MBP phosphorylation, ADP-Glo luminescence. 320,000 compounds, 0.073% hits. Q9BYT3;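 active means inhibition at or above 25%, using the most active replicate where run in duplicate; inactive means inhibition below 25%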
Target sequence (Q9BYT3 whole entry, looked up): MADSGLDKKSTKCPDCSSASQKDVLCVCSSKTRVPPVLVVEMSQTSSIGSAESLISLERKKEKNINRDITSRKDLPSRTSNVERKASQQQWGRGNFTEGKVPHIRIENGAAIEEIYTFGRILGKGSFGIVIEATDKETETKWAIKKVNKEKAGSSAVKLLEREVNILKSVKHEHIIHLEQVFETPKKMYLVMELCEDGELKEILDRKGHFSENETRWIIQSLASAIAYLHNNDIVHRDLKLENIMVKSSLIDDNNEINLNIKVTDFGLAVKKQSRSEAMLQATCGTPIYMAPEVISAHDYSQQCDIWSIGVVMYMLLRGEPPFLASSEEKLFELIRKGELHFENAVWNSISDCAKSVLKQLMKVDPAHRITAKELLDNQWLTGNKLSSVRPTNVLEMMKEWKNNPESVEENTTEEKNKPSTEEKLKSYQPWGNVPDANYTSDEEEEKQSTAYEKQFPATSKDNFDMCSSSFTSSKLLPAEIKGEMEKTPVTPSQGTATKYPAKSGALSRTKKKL
GSK3beta inhib = human GSK3beta kinase inhibition. 300,000 compounds, 0.038% hits. GST-GSK3beta kinase, ADP-Glo luminescence, 60 min; active compounds read low. AID 2097. activity score (negative = inhibition), % at 10 µM;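 active means more than half of replicate wells score below -50%, meaning over 50% inhibition versus plate controls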;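 further: 0% = median DMSO wells and -100% = median GW8510 positive control wells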
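Assay system: GST-tagged human GSK3beta kinase, cell-free; Input: 1.6 ng GSK3beta; Medium: Tris/MgCl2 kinase buffer; Timing: 60 min enzyme reaction, room temperature; Signal: ADP-Glo luminescence quantifying ADP generated by kinase; Evaluation: score relative to plate controls; Benchmarks: DMSO neutral wells and GW8510 at 20 µM as positive.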
DYRK1A inh = Dyrk1A (rat) kinase inhibition | ADP-Glo luminescence, NFATc1 peptide | Q63470 | 310,000 compounds, 0.43% hits | inhibition, % at 12.5 µM; in the data active means inhibition above about 50%;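 further: plate controls were vehicle with enzyme for no effect and no enzyme for full effect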
Dyrk1A artifact = counter-screen for Dyrk1A inhibitors: ADP-Glo luciferase artifacts; shares compounds with DYRK1A inh; AC50, µM (doses to about 12 µM), for the others: at the highest dose activity change, negative = inhibition; 1,300 tested, under 10 active; ADP-Glo luciferase artifact assay, no Dyrk1A, luminescence;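 active means fitted half-maximal dose AC50 no more than ten times the top valid tested dose, with luminescence dropping as dose rises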
Numbers without * were called inactive; x = no result given. This is one part of a sample in which hits are shown more often than they occur.

SMILES	GSK3 alpha inh	STK33 inh	GSK3beta inhib	DYRK1A inh	Dyrk1A artifact
CC1CCC(C(C)C)C2=C1C(C#N)(C#N)C(C#N)(C#N)C(c1ccccc1)N2 (stereo unspecified)	33.9	11.9	-16.0	54.2*	7.1%
O=[N+]([O-])c1cc(/C=N/O)ccc1Oc1ccccc1Cl	65.4*	4.1	-52.4*	60.8*	8.6%
Oc1ccc(/C=N/n2c(-c3ccccc3)n[nH]c2=S)cc1Br	10.1	7.9	-5.8	55.8*	11.2%
Cn1c2ccsc2c2ncn(Cc3ccccc3F)c(=O)c21	1.1	-1.1	x	x	x
CC(C)NS(=O)(=O)c1ccc(OCC(=O)N(C)Cc2ccccc2)cc1	3.6	4.9	-0.2	83.2*	5.4%
CCC1(CC)NC(=O)N(CC(=O)Nc2sc3c(c2C(N)=O)CCC3)C1=O	28.0	0.6	-8.9	65.5*	2.0%
c1ccc(-c2nnc3sc(Cc4cccs4)nn23)cc1	3.0	-0.1	-3.2	58.6*	10.0%
CN(C)CC(NC(=O)c1cccc(S(=O)(=O)Nc2ccc3c(c2)OCO3)c1)c1ccccc1 (stereo unspecified)	-2.8	0.3	x	-0.7	x
COc1cc(-c2nc3ccccc3s2)ccc1O	0.0	3.6	-0.3	76.6*	8.3%
c1cncc(-c2nc(NCc3ccco3)c3ccccc3n2)c1	11.2	5.2	-3.5	53.0*	10.4%
O=C1NC(=O)/C(=C\c2ccc(Oc3cnccn3)cc2)S1	-0.3	2.2	4.4	59.1*	9.7%
CCCn1c(NCc2ccco2)nc2c1c(=O)n(C)c(=O)n2C	0.1	-1.6	-6.8	-2.3	x
S=c1sc2ccccc2n1CCc1ccncc1	34.6	9.1	-19.9	62.2*	9.9%
NS(=O)(=O)c1ccc(Nc2nc(-c3ccc(F)cc3)cs2)cc1	13.1	2.4	-8.2	21.3	x
C(=N\NC1=Nc2cccc3cccc1c23)/c1ccccn1	x	x	2.2	53.3*	9.2%
COc1ccc(C(=O)c2sc(Nc3ccccc3)nc2N)cc1	28.4	2.0	-1.3	-0.5	x
COc1ccc(OCC(=O)N(C)Cc2ccccc2)cc1	0.9	-5.3	-1.4	0.5	x
NS(=O)(=O)c1ccc(Nc2nc(-c3ccc(O)cc3O)cs2)cc1	60.5*	16.8	-28.5	68.0*	7.4%
Cc1nnc(SC(C)C(=O)Nc2ccc(N3CCOCC3)cc2)n1Cc1ccccc1 (stereo unspecified)	x	x	x	1.4	x
Cc1ccccc1NC1=C/C(=N\S(=O)(=O)c2ccc(C(=O)O)cc2)c2ccccc2C1=O	22.4	5.5	-12.9	62.2*	6.0%
Cc1ccc(SCCN)cc1C	-2.3	0.1	0.8	-1.5	x
Oc1c(Br)cc(/C=N/n2c(-c3ccccc3)n[nH]c2=S)cc1Br	5.2	-12.5	-2.4	1.4	x
C=CCN1C(=O)C(CC(=O)O)SC1=Nc1ccc(C)cc1 (stereo unspecified)	-1.8	-1.8	2.7	3.6	x
COc1ccc2c(c1)c(=O)oc1c(C)c(OCc3cc(C(=O)O)oc3C)ccc12	15.8	3.3	-4.0	51.0*	8.2%
c1cncc(-c2nc(NCCCn3ccnc3)c3ccccc3n2)c1	70.7*	11.7	-55.3*	74.9*	9.2%
SMILES	GSK3 alpha inh	STK33 inh	GSK3beta inhib	DYRK1A inh	Dyrk1A artifact
Cc1ccccc1-n1c(C)cc(/C=C2/C(=N)N3C(c4ccccc4)=CSC3=NC2=O)c1C	-3.5	-1.2	2.7	2.3	x
O=C(Nc1cccc(Cl)c1)c1csc(-c2ccccc2)n1	-2.1	-0.1	1.7	2.0	x
O=C(Nc1ccc(F)cc1F)c1csc(-c2cccs2)n1	1.6	-0.8	-0.1	x	x
CC12CCCC(C(C#N)C(N)=O)(C1)NC(=O)C2C#N (stereo unspecified)	x	x	x	-4.7	x
CCN(CC)C(=O)Cn1cc(S(=O)(=O)CC(=O)N2CCCCCC2)c2ccccc21	-1.8	-2.2	0.6	x	x
Cc1nccc2[nH]c(=O)c(C(=O)NC(C)CCc3ccccc3)cc12 (stereo unspecified)	2.2	1.1	1.6	x	x
Cc1occc1C(=O)/C(C#N)=C/c1ccc(O)c(Br)c1	-0.7	3.8	1.0	66.6*	6.8%
CC(C)NC(=O)Nc1cccc2c1O[C@H](CN(C)C(=O)NC1CCCCC1)[C@H](C)CN([C@H](C)CO)C2=O	2.5	-1.0	x	51.1*	8.5%
O=C(Nc1ccc(Cl)cc1)Nc1ccc2c(c1)N1CCN=C1S2	-0.9	1.3	-1.0	67.8*	10.4%
COc1ccc2nc(Cl)cc(Cl)c2c1	-2.6	0.1	2.7	-5.2	x
